Source: ChEMBL document CHEMBL1124464, “Peripherally acting enkephalin analogues. 2. Polar tri- and tetrapeptides” (1989)

Columns and labels:
Format in all cases: functional
Mus musculus [1] = assay: Antinociceptive activity in the hot plate test (central activity) in rodents, when compound administered subcutaneously at 50 mg
In short: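 Male CFLP mice (Hacking and Churchill), groups of five to six, dosed sc at 10 mL kg-1 and placed on a copper surface held at 55 °C. Signs of discomfort (paw licking/shaking, jumping) were scored, with a 30-s cut-off. ED50 is the dose doubling response latency versus vehicle, estimated by parallel-line probit analysis.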

Mus musculus [2] = assay: Antinociceptive activity of subcutaneously administered compound in phenyl-p-benzoquinone induced writhing mice
In short: (§1)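 Groups of five to six female CD1 mice given drug subcutaneously (10 mL kg-1) 30 min before ip phenyl-p-benzoquinone 2.5 mg kg-1. Writhes (abdominal constrictions/hind-limb extensions) counted over 2.5 min from 10 min post-PBQ. ED50, the dose giving 50% fewer writhes than vehicle, from linear regression.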

Cavia porcellus = species on record: Cavia porcellus; assay: Inhibition of electrically induced contractions on the guinea pig ileum; details: read-out: ED50 (the source's name)
In short: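 Guinea pig ileum contractions evoked by coaxial stimulation at 0.1 Hz, 0.5-ms pulses, supramaximal voltage, recorded isometrically; dose-response curves built with 15-min washout between doses.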

Mus musculus [3] = assay: Antinociceptive activity of subcutaneously administered compound in acetic acid (AA) induced writhing mice; details: sc
In short: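 Male TFW mice, groups of five to six, given drug subcutaneously (10 mL kg-1), then ip acetic acid 0.6% at 25 mL kg-1. Writhes counted for 5 min beginning 15 min after acetic acid. ED50 = dose reducing writhes 50% versus vehicle, by linear regression.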

Mus musculus [4] = assay: Antinociceptive activity of perorally administered compound (20 mg) in phenyl-p-benzoquinone induced writhing mice
In short: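 Female CD1 mice (Charles River), groups of five to six, dosed orally by blunt intragastric needle (10 mL kg-1) 30 min before ip PBQ at 2.5 mg kg-1. Abdominal constrictions/hind-limb extensions were counted over 2.5 min starting 10 min after PBQ. ED50 is the dose halving writhes versus vehicle, estimated by linear regression.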

Mus musculus [5] = species on record: Mus musculus; assay: Dose ratio in the presence and absence of the peripheral opioid antagonist in N-methyl-nalorphine in AA writhing mice
In short: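 Acetic acid (0.6%, ip) writhing in male TFW mice; N-methylnalorphine 11.5 mg kg-1 ip 20 min before subcutaneous agonist. Writhes counted 5 min from 15 min post-irritant. Dose ratio taken as the shift between parallel regression lines with and without antagonist.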

Mus musculus [6] = assay: Antinociceptive activity in the hot plate test (central activity) in rodents, when compound administered subcutaneously; details: sc
In short: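 Male CFLP mice, groups of five to six, placed on a copper surface held at 55 °C; latency to paw licking/shaking or jumping recorded, 30-s cut-off. Drug given subcutaneously at 10 mL kg-1. ED50 = dose doubling response latency versus vehicle, by parallel-line probit analysis.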

Mus musculus [7] = assay: Antinociceptive activity of perorally administered compound in phenyl-p-benzoquinone induced writhing mice; details: po
In short: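 Female CD1 mice, groups of five to six, dosed orally by blunt intragastric needle (10 mL kg-1) 30 min before ip phenyl-p-benzoquinone 2.5 mg kg-1. Abdominal constrictions/hind-limb extensions counted over 2.5 min starting 10 min after PBQ. ED50 = dose halving writhes versus vehicle, by linear regression.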

Mus musculus [8] = assay: Antinociceptive activity of subcutaneously administered compound (1 mg) in phenyl-p-benzoquinone induced writhing mice; in short: as §1
[9] = Mus musculus, sc, read-out: ED50

Structure (SMILES) | Inhibition (Mus musculus [1]) [%] | ED50 (Mus musculus [2]; [9]) [mg/kg] | EC50 (Cavia porcellus) [nM] | ED50 (Mus musculus [3]) [mg/kg] | Inhibition (Mus musculus [4]) [%] | Ratio (Mus musculus [5]) | ED50 (Mus musculus [6]) [mg/kg] | ED50 (Mus musculus [7]) [mg/kg] | ED50 (Mus musculus [2]) [mg/kg] | Inhibition (Mus musculus [8]) [%]
CC(=O)O.CCN(CCc1ccc(Cl)c(Cl)c1)C(=O)CNC(=O)[C@@H](CCCN=C(N)N)NC(=O)[C@H](Cc1ccc(O)cc1)N=C(N)N | 0 | 0.2 | < 100 | 0.62 | 14 | 1 | – | – | – | –
CC(=O)O.CCN(CCc1cccs1)C(=O)CNC(=O)[C@@H](CCCN=C(N)N)NC(=O)[C@H](Cc1ccc(O)cc1)N=C(N)N | – | 0.44 | 9.3 | – | 15 | – | 22.9 | – | – | –
CC(=O)O.CCN(CCc1ccc(F)cc1)C(=O)CNC(=O)[C@@H](CCCN=C(N)N)NC(=O)[C@H](Cc1ccc(O)cc1)N=C(N)N | – | 0.08 | 6.8 | 0.02 | – | 2.4 | 20 | 5.3 | – | –
CC(=O)O.CCN(Cc1ccccc1F)C(=O)CNC(=O)[C@@H](CCCN=C(N)N)NC(=O)[C@H](Cc1ccc(O)cc1)N=C(N)N | – | 0.43 | 20.6 | 0.81 | 16 | 7.8 | 14.6 | – | – | –
CC(=O)O.CCN(Cc1ccc(F)cc1)C(=O)CNC(=O)[C@@H](CCCN=C(N)N)NC(=O)[C@H](Cc1ccc(O)cc1)N=C(N)N | 0 | – | 46 | 0.32 | 12 | 6.4 | – | – | 1.7 | –
CC(=O)O.CCN(CCc1cccc2ccccc12)C(=O)CNC(=O)[C@@H](CCCN=C(N)N)NC(=O)[C@H](Cc1ccc(O)cc1)N=C(N)N | 0 | 1.4 | 30 | – | 0 | – | – | – | – | –
CC(=O)O.CCN(CCc1ccc([N+](=O)[O-])o1)C(=O)CNC(=O)[C@@H](CCCN=C(N)N)NC(=O)[C@@H](N)Cc1ccc(O)cc1 | – | – | – | – | 0 | – | – | – | – | 0
CC(=O)O.CCN(CCc1cccs1)C(=O)CNC(=O)[C@@H](CCCN=C(N)N)NC(=O)[C@@H](N)Cc1ccc(O)cc1 | – | – | – | – | 21 | – | – | – | – | 0
CC(=O)O.CCN(C(=O)CNC(=O)[C@@H](CCCN=C(N)N)NC(=O)[C@@H](N)Cc1ccc(O)cc1)[C@@H](Cc1ccccc1F)C(N)=O | – | 0.15 | 0.39 | 0.0009 | – | 3.9 | 1.95 | 5.9 | – | –
CC(=O)O.CCN(C(=O)CNC(=O)[C@@H](CCCN=C(N)N)NC(=O)[C@@H](N)Cc1ccc(O)cc1)[C@@H](Cc1ccc(F)cc1)C(N)=O | – | 0.13 | 2.2 | 0.0006 | – | 2.3 | 1.6 | 7.9 | – | –
CC(=O)O.CCN(C(=O)CNC(=O)[C@@H](CCCN=C(N)N)NC(=O)[C@@H](N)Cc1ccc(O)cc1)[C@@H](Cc1ccc(Cl)c(Cl)c1)C(N)=O | – | 1.79 | 0.79 | 0.008 | – | 9.7 | 38.2 | 29.2 | – | –
CC(=O)O.CCN(C(=O)CNC(=O)[C@@H](CCCN=C(N)N)NC(=O)[C@@H](N)Cc1ccc(O)cc1)[C@@H](Cc1ccc([N+](=O)[O-])cc1)C(N)=O | – | 0.06 | 5.2 | 0.05 | – | 3.4 | 0.54 | 13.9 | – | –
CC(=O)O.CCN(C(=O)CNC(=O)[C@@H](CCCN=C(N)N)NC(=O)[C@H](Cc1ccc(O)cc1)N=C(N)N)[C@@H](Cc1ccc([N+](=O)[O-])cc1)C(N)=O | – | 0.005 | 3.9 | 0.009 | – | 5.1 | 0.34 | 1.9 | – | –
CC(=O)O.CCN(C(=O)CNC(=O)[C@@H](CCCN=C(N)N)NC(=O)[C@H](Cc1ccc(O)cc1)N=C(N)N)[C@@H](Cc1ccc(F)cc1)C(N)=O | – | 0.04 | 0.09 | 0.002 | – | 6.5 | 0.9 | 25.6 | – | –
CC(=O)O.CCN(CCc1ccc2ccccc2c1)C(=O)CNC(=O)[C@@H](CCCN=C(N)N)NC(=O)[C@@H](N)Cc1ccc(O)cc1 | – | – | – | – | 0 | – | – | – | – | 27
CC(=O)O.CCN(CCc1ccc(F)cc1)C(=O)CNC(=O)[C@@H](CCCN=C(N)N)NC(=O)[C@@H](N)Cc1ccc(O)cc1 | – | 1.6 | 20.5 | 0.14 | – | 4.5 | 12.3 | 30.8 | – | –
CC(=O)O.CCN(Cc1ccccc1F)C(=O)CNC(=O)[C@@H](CCCN=C(N)N)NC(=O)[C@@H](N)Cc1ccc(O)cc1 | 0 | 31.1 | 325 | 1.1 | – | 8 | – | – | – | –
CC(=O)O.CCN(CCc1cccc2ccccc12)C(=O)CNC(=O)[C@@H](CCCN=C(N)N)NC(=O)[C@@H](N)Cc1ccc(O)cc1 | 0 | 1.4 | 75.9 | – | 31 | – | – | – | – | –
CC(=O)O.CCN(CCc1ccccc1[N+](=O)[O-])C(=O)CNC(=O)[C@@H](CCCN=C(N)N)NC(=O)[C@H](Cc1ccc(O)cc1)N=C(N)N | – | 1.1 | 1.2 | 0.03 | – | 8.6 | 52.9 | 76.1 | – | –
CC(=O)O.CCN(CCc1ccc([N+](=O)[O-])cc1)C(=O)CNC(=O)[C@@H](CCCN=C(N)N)NC(=O)[C@H](Cc1ccc(O)cc1)N=C(N)N | – | 0.24 | 30.4 | 0.15 | – | 9.6 | 19.2 | 10 | – | –
CC(=O)O.CCN(Cc1ccccc1[N+](=O)[O-])C(=O)CNC(=O)[C@@H](CCCN=C(N)N)NC(=O)[C@H](Cc1ccc(O)cc1)N=C(N)N | 0 | 4 | 244 | 1.1 | 14 | 11 | – | – | – | –
CC(=O)O.CCN(CCc1ccc([N+](=O)[O-])o1)C(=O)CNC(=O)[C@@H](CCCN=C(N)N)NC(=O)[C@H](Cc1ccc(O)cc1)N=C(N)N | – | – | – | – | 15 | – | – | – | – | 17
